Compounds with a hit are over-represented: about 1.3% of the library has one in this group of screens.
MLL AF4-AF9 inh: inhibitors of human MLL-AF4/AF9 interaction; P42568; AlphaScreen, biotin-AF4 peptide binding to FLAG-AF9; inhibition, % at 10 µM; hit rate 0.47% among 350,000; AID 651704;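 active = every replicate reaching a set inhibition limit, whatever the replicate mean, cut at about 25% in these data; inconclusive = mean inhibition reaches that limit but some replicates miss it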;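 also: 0% = plate neutral control median and 100% = total signal loss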
GSIS activator: primary screen for activators of insulin secretion dependent on glucose, INS-1E cells, GLuc reporter luminescence. hit rate 0.61% among 370,000. AID 743287. activation, % at 16.6 µM. INS-1E GLuc reporter insulin secretion, 2-3 h;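 active = lowest replicate activation of at least 40%, so every replicate reaches that level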;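 also: 0% = median of neutral control wells and 100% = median of IBMX positive control wells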
RAD52 anneal inh: RAD52 (human) annealing inhibition; P43351; recombinant RAD52 DNA annealing, FRET fluorescence; inhibition, % at 18.7 µM; hit rate 0.46% among 360,000; AID 651710;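 active = every replicate showing at least 50% inhibition; inconclusive = mean inhibition at least 50% but not in every replicate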
RAD54 branch: RAD54 (human) branch migration inhibition; Q92698; RAD54 Holliday junction branch migration, FAM/BHQ fluorescence; inhibition, % at 10.4 µM; hit rate 0.14% among 360,000;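 active = mean normalized replicate activity at least 40 and at least half of replicates scoring 40 or more; inconclusive = only one of the two criteria met; inactive = mean below 40 and under half of replicates reaching 40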;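 also: 0% = median of neutral control wells and 100% = median of positive control wells; inhibitors cause a drop in the FAM fluorescence signal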
Target sequence (Q92698 whole entry, looked up): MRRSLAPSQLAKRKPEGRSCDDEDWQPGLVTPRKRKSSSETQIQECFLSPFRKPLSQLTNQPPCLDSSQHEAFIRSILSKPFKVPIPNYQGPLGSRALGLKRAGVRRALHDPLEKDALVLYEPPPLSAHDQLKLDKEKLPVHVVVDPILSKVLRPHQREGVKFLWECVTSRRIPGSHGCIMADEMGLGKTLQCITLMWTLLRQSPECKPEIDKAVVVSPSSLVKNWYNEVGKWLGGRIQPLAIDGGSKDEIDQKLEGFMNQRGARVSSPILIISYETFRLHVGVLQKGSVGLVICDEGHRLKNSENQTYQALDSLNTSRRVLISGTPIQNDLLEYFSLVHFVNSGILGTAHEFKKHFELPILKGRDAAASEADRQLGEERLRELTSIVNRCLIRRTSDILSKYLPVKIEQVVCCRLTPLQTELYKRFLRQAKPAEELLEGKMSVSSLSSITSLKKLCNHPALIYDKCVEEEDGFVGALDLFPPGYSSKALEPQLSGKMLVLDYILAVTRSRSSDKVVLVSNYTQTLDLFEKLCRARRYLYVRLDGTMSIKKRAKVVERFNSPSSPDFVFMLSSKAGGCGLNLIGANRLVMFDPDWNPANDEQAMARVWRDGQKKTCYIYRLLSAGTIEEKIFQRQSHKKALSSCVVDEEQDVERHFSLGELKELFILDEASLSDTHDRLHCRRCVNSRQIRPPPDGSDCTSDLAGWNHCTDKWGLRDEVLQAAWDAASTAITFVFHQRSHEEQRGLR
S100A4 MyoIIA: blocks human S100A4 binding to myosin IIA peptide; P26447; S100A4/TAMRA-MyoIIA peptide fluorescence polarization; inhibition, % at 10.7 µM; hit rate 0.14% among 360,000; AID 652163;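 active = mean inhibition of at least 70% across replicates, with every replicate also reaching that level; inconclusive = mean inhibition reaches 70% but some replicates fall short; inactive = mean inhibition below 70%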
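Assay system: human S100A4 monomer with TAMRA-labelled myosin IIA peptide / Buffer or medium: Calcium-containing HEPES buffer, pH 7.2 / Reagent: TAMRA-labelled myosin IIA heavy-chain peptide probe, 5 nM / Compound: one dose per compound / Timing: polarization read 5 min after assay mix addition, stable 5–60 min / Benchmarks: neutral control DMSO, positive control TFP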
RAD52 DNA ctr: DNA binding artifact in RAD52 counter-screen; shares compounds with RAD52 anneal inh; Salmon sperm DNA/acridine orange FP displacement; AC50, µM; hit rate 8% among 1,000;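 active = fitted half-maximal concentration for signal loss at or below twice the highest dose tested, in every separate run, actives reach about 64 µM in these data; inconclusive = runs disagree, or flat partial signal loss, or poor fit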
* hit, by the source's call.

For Cc1ccc(S(=O)(=O)Nc2ccc3c(c2)CC(=O)N([C@@H](C)CO)C[C@@H](C)[C@H](CN(C)CC2CCCCC2)O3)cc1 the results were MLL AF4-AF9 inh 8.4, RAD52 anneal inh 20.0, RAD54 branch 1.7 and S100A4 MyoIIA 0.6.
Screening CN(C1CCCCC1)S(=O)(=O)c1ccc(C(=O)Nc2sc3c(c2C(N)=O)CC(C)(C)NC3(C)C)cc1 returned MLL AF4-AF9 inh -2.5, GSIS activator -19.5, RAD52 anneal inh 77.8*, RAD54 branch 4.2, S100A4 MyoIIA 1.2 and RAD52 DNA ctr inactive.
`C/C=C/c1ccc2c(c1)[C@@H]1[C@@H](CCN1S(=O)(=O)c1cccc(F)c1)[C@H](CO)N2` gave MLL AF4-AF9 inh 16.0, GSIS activator -8.1, RAD52 anneal inh 7.1 and S100A4 MyoIIA -6.9.
For Cc1sc2nc(CN3CCCCC3)nc(Nc3ccc4c(c3)OCCO4)c2c1C the results were MLL AF4-AF9 inh 7.0, GSIS activator -11.7, RAD52 anneal inh 72.1*, S100A4 MyoIIA -4.3 and RAD52 DNA ctr inactive.
Screening C#CCOCCOCCOCCNc1nc(N2CCN(C(=O)[C@H](CCCCN)n3cc(CN)nn3)CC2)nc(N2CCN(C(=O)[C@H](CO)n3cc([C@@H](N)C(C)C)nn3)CC2)n1 returned GSIS activator -3.9, RAD52 anneal inh 59.8*, RAD54 branch -39.4, S100A4 MyoIIA 1.7 and RAD52 DNA ctr inactive.
OCCN1CCN(CCCN2c3ccccc3Sc3ccc(C(F)(F)F)cc32)CC1 was read as MLL AF4-AF9 inh 18.4, RAD52 anneal inh 55.9*, RAD54 branch inconclusive, S100A4 MyoIIA 2.3 and RAD52 DNA ctr inactive.
COc1ccc(NC(=O)N(C)C[C@H]2OCCCC[C@H](C)Oc3ccc(NS(=O)(=O)c4cn(C)cn4)cc3C(=O)N([C@@H](C)CO)C[C@@H]2C)cc1 was read as MLL AF4-AF9 inh -2.4, GSIS activator 3.0, RAD52 anneal inh -0.5, RAD54 branch -3.1 and S100A4 MyoIIA 13.4.
Screening Cc1ccccc1-c1cnc2c(c1)C(=O)N([C@H](C)CO)C[C@@H](C)[C@@H](CN(C)C(=O)c1ccccc1)O2 returned MLL AF4-AF9 inh -4.8, GSIS activator 10.9, RAD52 anneal inh 7.3, RAD54 branch -7.3 and S100A4 MyoIIA 7.9.
For COc1ccc2c3c([nH]c2c1)[C@@H](CO)N(Cc1cccc(Cl)c1)CC31CN(C)C1 the results were MLL AF4-AF9 inh 3.2, GSIS activator -7.9, RAD52 anneal inh 47.5 and S100A4 MyoIIA 7.1.
O=C(NCCCN1CCCC1)c1ccc2c(c1)N(Cc1cccc(Cl)c1)C(=O)c1ccccc1S2=O (centres undefined) was read as MLL AF4-AF9 inh 7.3, GSIS activator 19.7, RAD52 anneal inh 67.3*, RAD54 branch 3.9, S100A4 MyoIIA -4.3 and RAD52 DNA ctr inactive.
Screening C(=N\N1CCN(Cc2ccccc2)CC1)/c1ccccc1 returned MLL AF4-AF9 inh -65.8, GSIS activator 5.9, RAD52 anneal inh -12.2 and S100A4 MyoIIA -4.5.
Screening CN1CCN(CCCNC(=O)c2ccc(/C=C3\Oc4ccccc4N(Cc4ccccc4F)C3=O)cc2)CC1 returned MLL AF4-AF9 inh 2.7, GSIS activator 92.8*, RAD52 anneal inh 95.8*, RAD54 branch 30.5, S100A4 MyoIIA -6.4 and RAD52 DNA ctr inactive.
Screening Cc1c2cnn(-c3ccccc3)c(=O)c2c(C)n1CCCC(=O)NCCN1CCN(C)CC1 returned MLL AF4-AF9 inh inconclusive, GSIS activator 32.3, RAD52 anneal inh 57.9*, S100A4 MyoIIA 2.6 and RAD52 DNA ctr inactive.
Screening Cc1nc(SCC(=O)NCc2ccco2)c2c3c(sc2n1)CCCC3 returned RAD54 branch -7.2.
CC1CCN(CCOCCOc2ccc(Cl)cc2Br)CC1 was read as MLL AF4-AF9 inh 11.1, GSIS activator -7.4, RAD52 anneal inh 52.5*, RAD54 branch 3.9, S100A4 MyoIIA 1.2 and RAD52 DNA ctr inactive.
Screening COc1ccc2c3c([nH]c2c1)[C@H](CO)N(S(C)(=O)=O)CC31CCN(Cc2nccs2)CC1 returned MLL AF4-AF9 inh 7.6 and GSIS activator -6.2.
COc1cccc(-c2cnc3c(c2)C(=O)N([C@H](C)CO)C[C@H](C)[C@H](CN(C)C(=O)Nc2ccc4c(c2)OCO4)O3)c1 was read as MLL AF4-AF9 inh 4.8, GSIS activator -20.4, RAD52 anneal inh 24.8, RAD54 branch -7.0 and S100A4 MyoIIA -0.5.
For C[C@H](CO)N1C[C@H](C)[C@H](CN(C)Cc2ccncc2)Oc2ncc(-c3cccc(F)c3)cc2C1=O the results were MLL AF4-AF9 inh -4.4, GSIS activator 4.4, RAD52 anneal inh 10.8, RAD54 branch 3.8 and S100A4 MyoIIA 11.4.
COc1ccc2c3c([nH]c2c1)[C@@H](CO)N(C(=O)C1CCC1)CC31CCN(Cc2nccs2)CC1 was read as MLL AF4-AF9 inh 4.7, GSIS activator -13.5, RAD52 anneal inh 6.3 and S100A4 MyoIIA 5.3.
Screening CCOc1cccc(-c2nn(-c3ccccc3)cc2/C=C(/C#N)C(=O)NCCCn2ccnc2)c1 returned GSIS activator 22.4.
COc1ccc(C(=O)OCCc2sc[n+](CC(=O)c3ccccc3)c2C)cc1 was read as MLL AF4-AF9 inh 11.2, GSIS activator 0.3, RAD52 anneal inh 73.4*, RAD54 branch 16.8, S100A4 MyoIIA 0.1 and RAD52 DNA ctr inactive.
For Cc1ccc2sc(N(CCCN(C)C)C(=O)CN3C(=O)c4ccccc4C3=O)nc2c1C the results were MLL AF4-AF9 inh 15.6, GSIS activator 7.5, RAD52 anneal inh 68.9*, RAD54 branch 19.7, S100A4 MyoIIA -2.6 and RAD52 DNA ctr inactive.
`CN(C)CCNc1ccc(CO)c2oc3ccc(O)cc3c(=O)c12` gave MLL AF4-AF9 inh 9.4, RAD52 anneal inh 80.9*, S100A4 MyoIIA 13.4 and RAD52 DNA ctr 55.2µM*.
`CCC(=O)N1CC2(C1)[C@@H](c1ccccc1)[C@@H](CO)N2C(=O)NC(C)C` gave MLL AF4-AF9 inh -1.7, GSIS activator 4.8, RAD52 anneal inh 1.2 and S100A4 MyoIIA 4.1.
For CCCNC(=O)C[C@H]1CC[C@H]2[C@@H](COC[C@H](O)CN2C(=O)Nc2ccccc2OC)O1 the results were MLL AF4-AF9 inh -0.4, GSIS activator 7.5, RAD52 anneal inh 5.5, RAD54 branch -11.1 and S100A4 MyoIIA -0.6.
`CN(CC(=O)Nc1ccc(S(=O)(=O)N2CCCC2)cc1)CC(=O)Nc1cccc(F)c1` gave MLL AF4-AF9 inh 1.0, GSIS activator -18.6, RAD52 anneal inh 58.3*, RAD54 branch -1.9, S100A4 MyoIIA 2.5 and RAD52 DNA ctr inactive.
For Cc1ccc(-c2ccc(C3[C@H]4CNC[C@@H]3N4C(=O)Nc3ccc(F)cc3)cc2)cc1 (some centres undefined) the results were MLL AF4-AF9 inh 6.8, GSIS activator 35.9, RAD52 anneal inh 48.9 and S100A4 MyoIIA -10.5.
For C[n+]1c2n(c3ccccc31)N=C(c1cc(C(C)(C)C)c(O)c(C(C)(C)C)c1)CS2 the results were MLL AF4-AF9 inh 27.2*, GSIS activator 301.2*, RAD52 anneal inh 60.0*, S100A4 MyoIIA -18.0 and RAD52 DNA ctr inactive.

High-throughput results deposited in PubChem by Broad Institute.
